Only some compounds are listed: those with a hit (about 3.5% of all), similar ones and a draw of the others.
MrgX1 agonist – activates human MrgX1 receptor signaling; MrgX1-HEK293 cells, Fluo-4 calcium fluorescence, agonist mode; hits give high values; B-score at 10 µM; 0.44% of 310,000 active;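 active = calcium response B-score plate-corrected fluorescence ratio at least 3 library SD, with starting fluorescence B-score inside 5 SD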
Target sequence (Q96LB2 whole entry, looked up): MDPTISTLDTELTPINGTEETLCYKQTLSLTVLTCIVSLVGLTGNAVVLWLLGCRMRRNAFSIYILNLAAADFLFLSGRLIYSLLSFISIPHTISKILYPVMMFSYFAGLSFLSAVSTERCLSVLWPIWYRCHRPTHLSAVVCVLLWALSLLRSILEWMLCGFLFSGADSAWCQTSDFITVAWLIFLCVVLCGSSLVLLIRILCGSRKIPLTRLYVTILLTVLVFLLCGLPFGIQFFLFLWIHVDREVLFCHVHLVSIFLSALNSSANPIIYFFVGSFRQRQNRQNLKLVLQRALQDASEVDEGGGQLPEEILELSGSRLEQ
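Test system: HEK293 cells stably expressing human MrgX1 receptor; amount: 15,000 cells per well; doses: compound delivered in addition one of three; times: overnight plating before 1 h dye loading; detection: Fluo-4 NW calcium-flux fluorescence, kinetic read; read-out basis: B-scored fluorescence response ratio; controls: positive and negative controls per plate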
RGS4 pot – potentiators or activators of RGS4 | HEK293 M3R/inducible RGS4, carbachol calcium flux Fluo4; hits give low values | B-score at 10 µM | 0.92% of 310,000 active;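 active = B-score of the integrated calcium signal more than 4 SD below the library mean, with starting fluorescence not abnormally high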;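 note: negative B-score means reduced calcium response which marks RGS4 activation or potentiation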
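test system = HEK293 cells with stable M3R and inducible RGS4 | schedule = recording 10 s baseline at 1 Hz, 100 s post-agonist | technique = Fluo4-AM (2 µM) calcium-flux fluorescence, kinetic read | measure = Agonist-evoked peak-minus-minimum fluorescence over baseline, integrated ratio, B score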
MrgX1 allo act – human MrgX1 positive allosteric modulation, primary screen | Q96LB2 | MrgX1-HEK293, Fluo-4 calcium flux, FDSS; hits give high values | 0.63% of 310,000 active | B-score at 10 µM | AID 588675;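 active = plate-corrected calcium response at least 3 library SD above typical, normal starting fluorescence, not activating the receptor alone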;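 note: compound read alongside a low EC10 to EC30 dose of BAM8-22 agonist; peak minus trough fluorescence over baseline measured at the second addition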
RGS4 inh – human RGS4 inhibition | P49798 | HEK293 M3R/RGS4 inducible, Fluo-4 calcium flux; hits give high values; triggered by carbachol at its EC20 | B-score at 10 µM | 0.45% of 310,000 active;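 active = B-score, a plate-corrected calcium signal, over three deviations above library mean, with baseline fluorescence within five deviations of library mean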;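 note: RGS4 expression induced by doxycycline in cells with stable M3 receptor; B-score is computed from the integrated fluorescence ratio over baseline after carbachol; higher B-score means a larger calcium signal and so more RGS4 inhibition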
Target sequence (P49798 whole entry, looked up): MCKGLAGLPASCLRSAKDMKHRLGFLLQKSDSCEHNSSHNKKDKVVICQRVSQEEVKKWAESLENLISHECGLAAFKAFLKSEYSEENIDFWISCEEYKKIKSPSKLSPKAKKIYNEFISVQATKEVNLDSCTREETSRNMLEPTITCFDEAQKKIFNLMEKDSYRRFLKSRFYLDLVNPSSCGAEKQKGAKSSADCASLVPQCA
MrgX1 antag – human MrgX1 receptor antagonism, primary screen; Q96LB2; MRGX1-HEK293 calcium flux, Fluo-4, BAM8-22 antagonism; hits give low values; B-score at 10 µM; 1.3% of 310,000 active; AID 588676;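 active = calcium-response B-score plate-corrected more than 3 library SD below zero, starting fluorescence within 5 deviations, no agonist response on first addition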;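 note: peak minus trough fluorescence over baseline after final BAM8-22 challenge near maximal dose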
RGS4 block valid – RGS4 inhibitor validation; shares compounds with RGS4 inh; HEK293 M3R/RGS4, carbachol calcium Fluo-4 fluorescence; carbachol added at its EC20; 0 = buffer wells, 100 = carbachol control; calcium response, % at 10 µM; 65% of 1,700 active;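 active = duplicate-averaged calcium response above the buffer-only control mean plus 5 SD of those controls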;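 note: integrated fluorescence ratio F max minus min over baseline F0; higher response in RGS4-induced cells means RGS4 inhibition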
M3R Ca ctr – checks RGS4 inhibitor effects in non-induced HEK293 M3R cells; shares compounds with RGS4 inh; carbachol calcium Fluo-4; submaximal (EC20) carbachol stimulus; buffer wells 0%, carbachol control wells 100%; activity (percent), % at 10 µM; 20% of 1,900 active; AID 493000; call rule not given here;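 note: RGS4 induction absent so cells express M3R without RGS4; higher means more calcium signal and flags a non-specific hit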
RGS4 inh ctr2 – signal in non-induced cells without carbachol, RGS4 inhibitor counter-screen. shares compounds with RGS4 inh. HEK293 M3R/RGS4 non-induced, Fluo-4 calcium, no carbachol; normalised: buffer wells 0%, carbachol wells 100%. calcium response (agonist-mode artifact), % at 10 µM. 22% of 1,900 active;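 active = duplicate-averaged calcium rise in uninduced cells above buffer wells' mean plus 5 SD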
Hits are given with their value.

Results for COc1ccc(N2C(=O)CC(Sc3ncn[nH]3)C2=O)c(OC)c1 (configuration not stated) ?
MrgX1 agonist: inactive; RGS4 pot: inactive; MrgX1 allo act: inactive; RGS4 inh: 12; MrgX1 antag: inactive; RGS4 block valid: 22%; M3R Ca ctr: inactive; RGS4 inh ctr2: inactive

What do the screens show for `Cc1nc2sc(C(c3ccco3)N3CCN(C(c4ccccc4)c4ccccc4)CC3)c(O)n2n1` (configuration not stated)?
MrgX1 agonist: inactive; RGS4 pot: inactive; MrgX1 allo act: inactive; RGS4 inh: inactive; MrgX1 antag: inactive

Results for COc1ccc(CC(NC(C)=O)C(=O)NC2CCN(S(=O)(=O)c3ccccc3)CC2)c(OC)c1 (configuration not stated) ?
MrgX1 agonist: inactive; RGS4 pot: inactive; MrgX1 allo act: inactive; RGS4 inh: inactive; MrgX1 antag: inactive; M3R Ca ctr: inactive; RGS4 inh ctr2: inactive

What do the screens show for `COc1ccc(CN2CCCC(C(=O)c3ccc(SC)cc3)C2)cc1Cn1cccn1` (configuration not stated)?
MrgX1 agonist: inactive; RGS4 pot: inactive; MrgX1 allo act: inactive; RGS4 inh: inactive; MrgX1 antag: inactive

How did O=C(Cc1c[nH]c2ccccc12)Nc1ccc(N2CCOCC2)cc1 do in these assays?
MrgX1 agonist: inactive; RGS4 pot: inactive; MrgX1 allo act: inactive; RGS4 inh: inactive; MrgX1 antag: inactive

Results for CCC1(CC)C(=O)NC(=O)NC1=NCCc1c[nH]c2ccccc12 ?
MrgX1 agonist: inactive; RGS4 pot: inactive; MrgX1 allo act: inactive; RGS4 inh: inactive; MrgX1 antag: inactive

How did O=C(OCn1ncc(Cl)c(Cl)c1=O)c1ccccc1Cl do in these assays?
MrgX1 agonist: inactive; RGS4 pot: inactive; MrgX1 allo act: inactive; RGS4 inh: 7.4; MrgX1 antag: inactive; RGS4 block valid: 15.0%; M3R Ca ctr: 40.5%; RGS4 inh ctr2: inactive

Results for Oc1ccc(Nc2nc(-c3ccc4ccccc4c3)cs2)cc1 ?
MrgX1 agonist: inactive; RGS4 pot: inactive; MrgX1 allo act: inactive; RGS4 inh: 41; MrgX1 antag: inactive; RGS4 block valid: 84%; M3R Ca ctr: 88%; RGS4 inh ctr2: inactive

Results for O=C(N/N=C/C1=C(N2CCOCC2)C(=C\c2ccccc2)/CC1)Nc1ccccc1 ?
MrgX1 agonist: inactive; RGS4 pot: inactive; MrgX1 allo act: inactive; RGS4 inh: inactive; MrgX1 antag: inactive

Results for N#C/C(=C\c1ccccc1[N+](=O)[O-])c1nc(C2CC2)cs1 ?
MrgX1 agonist: inactive; RGS4 pot: inactive; MrgX1 allo act: inactive; RGS4 inh: inactive; MrgX1 antag: inactive

How did CC(OC(=O)c1cc(Br)ccc1O)C(=O)Nc1ccc(S(=O)(=O)N2CCCC2)cc1 (configuration not stated) do in these assays?
MrgX1 agonist: inactive; RGS4 pot: inactive; MrgX1 allo act: inactive; RGS4 inh: inactive; MrgX1 antag: inactive

What do the screens show for `N#CC1=C(N)C(C#N)(C#N)C2(C(=O)Nc3ccccc32)C2CCCC=C12` (configuration not stated)?
MrgX1 agonist: inactive; RGS4 pot: inactive; MrgX1 allo act: inactive; RGS4 inh: 5.4; MrgX1 antag: inactive; RGS4 block valid: 24.0%; M3R Ca ctr: 31.0%; RGS4 inh ctr2: inactive

How did Cc1cccc(OCCSc2nc(N)cc(N)n2)c1 do in these assays?
MrgX1 agonist: inactive; RGS4 pot: inactive; MrgX1 allo act: inactive; RGS4 inh: inactive; MrgX1 antag: inactive

How did Cc1ccc2cc(CN(C(=O)c3ccco3)c3ccccc3C)c(=O)[nH]c2c1 do in these assays?
MrgX1 agonist: inactive; RGS4 pot: inactive; MrgX1 allo act: inactive; RGS4 inh: inactive; MrgX1 antag: inactive; RGS4 block valid: inactive; M3R Ca ctr: inactive; RGS4 inh ctr2: inactive

What do the screens show for `O=c1nc(N2CCCCC2)nc(Nc2ccccc2)[nH]1`?
MrgX1 agonist: inactive; RGS4 pot: inactive; MrgX1 allo act: inactive; RGS4 inh: inactive; MrgX1 antag: inactive; RGS4 block valid: inactive; M3R Ca ctr: inactive; RGS4 inh ctr2: inactive

How did Oc1ccc(C23CC4CC(CC(C4)C2)C3)cc1O do in these assays?
MrgX1 agonist: inactive; RGS4 pot: inactive; MrgX1 allo act: inactive; RGS4 inh: 21.6; MrgX1 antag: inactive; RGS4 block valid: 16.0%; M3R Ca ctr: 52.0%; RGS4 inh ctr2: 15.0%

What do the screens show for `O=C(c1nnsc1S(=O)c1ccc(Cl)cc1)N1CCOCC1` (configuration not stated)?
RGS4 pot: inactive; RGS4 inh: 7.1; RGS4 block valid: 31%; M3R Ca ctr: inactive; RGS4 inh ctr2: 24%

What do the screens show for `Cc1ccc2[nH]c(=O)c(C(c3nnnn3C(C)(C)C)N(Cc3ccco3)CC3CCCO3)cc2c1` (configuration not stated)?
MrgX1 agonist: inactive; RGS4 pot: inactive; MrgX1 allo act: inactive; RGS4 inh: inactive; MrgX1 antag: inactive; RGS4 block valid: inactive; M3R Ca ctr: inactive; RGS4 inh ctr2: inactive

Results for Cc1cc2sc3ccccc3c(=O)c2c(C)c1O ?
MrgX1 agonist: inactive; RGS4 pot: inactive; MrgX1 allo act: inactive; RGS4 inh: inactive; MrgX1 antag: inactive

Results for CCOc1ccccc1NC(=O)c1cccc(NC(=O)CC(c2ccccc2)c2ccccc2)c1 ?
MrgX1 agonist: inactive; RGS4 pot: inactive; MrgX1 allo act: inactive; RGS4 inh: 11; MrgX1 antag: inactive; RGS4 block valid: 30%; M3R Ca ctr: 36%; RGS4 inh ctr2: 16%

Results for Cc1ccc(CN(C)C(=O)c2cc(COc3ccc(F)cc3Cl)on2)o1 ?
MrgX1 agonist: inactive; RGS4 pot: inactive; MrgX1 allo act: inactive; RGS4 inh: inactive; MrgX1 antag: inactive

What do the screens show for `Cc1cc(C)n(-c2cc(C(C)(C)C)nc3c(-c4ccccc4)cnn23)n1`?
MrgX1 agonist: inactive; RGS4 pot: inactive; MrgX1 allo act: inactive; RGS4 inh: inactive; MrgX1 antag: inactive; M3R Ca ctr: 32.5%; RGS4 inh ctr2: inactive

How did Cn1nnc(NC(=S)NC(=O)c2cc(Cl)ccc2Cl)n1 do in these assays?
MrgX1 agonist: inactive; RGS4 pot: inactive; MrgX1 allo act: inactive; RGS4 inh: inactive; MrgX1 antag: inactive

How did O=C(NCc1ccco1)c1cc2nc(-c3ccc4c(c3)OCO4)cc(C(F)(F)F)n2n1 do in these assays?
MrgX1 agonist: inactive; RGS4 pot: inactive; MrgX1 allo act: inactive; RGS4 inh: 4.7; MrgX1 antag: inactive; RGS4 block valid: inactive; M3R Ca ctr: inactive; RGS4 inh ctr2: 16%

Results for CCSc1nc2ccccc2n1C(=O)/C=C/c1ccc(OC)c(OC)c1 ?
MrgX1 agonist: inactive; RGS4 pot: inactive; MrgX1 allo act: inactive; RGS4 inh: 11; MrgX1 antag: inactive; RGS4 block valid: 12%; M3R Ca ctr: inactive; RGS4 inh ctr2: inactive

How did CCC(=O)OCCNc1cc(Sc2nccn2C)c2nonc2c1[N+](=O)[O-] do in these assays?
MrgX1 agonist: inactive; RGS4 pot: inactive; MrgX1 allo act: inactive; RGS4 inh: inactive; MrgX1 antag: inactive; M3R Ca ctr: inactive; RGS4 inh ctr2: inactive

High-throughput results deposited in PubChem by Johns Hopkins Ion Channel Center.
